# Numbered stars: 1 amine (or outer) side, 2 acyl side, 3 side chain; on linkers, the order of the positions; unused ones are H or OH. Bridge positions count the residues as written; N and C are the ends. Square brackets hold non-standard residues; d marks the D form. Peptide text beside a SMILES is read from it. * marks the point of attachment. X1 = c1ccc(-c2ccc(N*)cc2)cc1; NH(2-ClPh) = Clc1ccccc1N*; Octanoyl = CCCCCCCC(=O)*; Dab = NCC[C@H](N)C(=O)O; CO = O=C([*:1])[*:2]
# Tests used:
# Acinetobacter baumannii [1] = experiment: Antibacterial activity against clinical isolate carbapenem and polymyxin resistant Acinetobacter baumannii Ptyela 100734512:2 after 18 hrs by 2 fold serial dilution method; format: functional; settings: Ptyela 100734512:2, 18 h
# How it was run: (§1)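 Polymyxin-resistant clinical isolates were grown overnight at 37 °C in NB or MHB with shaking, diluted 50-fold in MHB and grown 1.5–3 h to mid-log phase. The inoculum was 5×10^5 CFU/mL. Compounds were 2-fold broth serial dilutions, final 32 to 0.015 μg/mL; the polymyxin controls ran 128–0.06 μg/mL. The MIC was the lowest concentration with no visible growth after 18 h at 37 °C.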
# Klebsiella pneumoniae [2] = experiment: Antibacterial activity against Klebsiella pneumoniae ATCC BAA-2146 expressing NDM-1 after 18 hrs by 2 fold serial dilution method; format: functional; settings: ATCC BAA-2146, 18 h
# How it was run: (§2)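 Overnight cultures at 37 °C in nutrient or Mueller Hinton broth with shaking were diluted 50-fold in MHB and grown 1.5–3 h to mid-log phase. The inoculum was 5×10^5 CFU/mL in MHB. Compounds were 2-fold serially diluted, final 32 to 0.015 μg/mL. After 18 h at 37 °C, the MIC was read visually as the lowest concentration with no visible growth.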
# Acinetobacter baumannii [3] = experiment: Antibacterial activity against Acinetobacter baumannii ATCC 19606 after 18 hrs by 2 fold serial dilution method; format: functional; settings: ATCC 19606, 18 h
# How it was run: (§3)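 Overnight cultures in nutrient or Mueller Hinton broth at 37 °C with shaking, diluted 50-fold into fresh MHB and grown 1.5–3 h to mid-log. Inoculum 5×10^5 CFU/mL in 2-fold serial dilutions, final range 32 to 0.015 μg/mL. MIC read visually after 18 h at 37 °C as the lowest concentration with no visible growth.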
# Pseudomonas aeruginosa [4] = experiment: Antibacterial activity against Pseudomonas aeruginosa IFO3080; format: functional
# Klebsiella pneumoniae [5] = experiment: Antibacterial activity against multidrug resistant Klebsiella pneumoniae ATCC 700603 after 18 hrs by 2 fold serial dilution method; format: functional; settings: Klebsiella pneumoniae, 700603, 18 h; how it was run: as §2
# Klebsiella pneumoniae [6] = experiment: Antibacterial activity against Klebsiella pneumoniae ATCC 13883 after 18 hrs by 2 fold serial dilution method; format: functional; settings: ATCC 13883, 18 h; how it was run: as §3
# [7] = Cytotoxicity against human HepG2 cells after 24 hrs by resazurin assay; format: cell-based; settings: HepG2 cells
# Pseudomonas aeruginosa [8] = experiment: Antibacterial activity against clinical isolate polymyxin resistant Pseudomonas aeruginosa PA9704 after 18 hrs by 2 fold serial dilution method; format: functional; settings: PA9704, 18 h; how it was run: as §1
# Klebsiella pneumoniae [9] = experiment: Antibacterial activity against clinical isolate carbapenem and polymyxin resistant Klebsiella pneumoniae Koprana 100650661:1 after 18 hrs by 2 fold serial dilution method; format: functional; settings: Koprana 100650661:1, 18 h; how it was run: as §1
# Pseudomonas aeruginosa [10] = experiment: Antibacterial activity against clinical isolate polymyxin resistant Pseudomonas aeruginosa FADDI-PA070 after 18 hrs by 2 fold serial dilution method; format: functional; settings: FADDI-PA070, 18 h; how it was run: as §1
# Staphylococcus aureus [11] = experiment: microbe, parasite or virus in culture; settings: ATCC 25923, 18 h
# Klebsiella pneumoniae [12] = experiment: Antibacterial activity against clinical isolate carbapenem and polymyxin resistant Klebsiella pneumoniae 138-16357-20362 after 18 hrs by 2 fold serial dilution method; format: functional; settings: 138-16357-20362, 18 h; how it was run: as §1
# Pseudomonas aeruginosa [13] = experiment: Antibacterial activity against Pseudomonas aeruginosa ATCC 27853 after 18 hrs by 2 fold serial dilution method; format: functional; settings: ATCC 27853, 18 h; how it was run: as §3
# Escherichia coli [14] = experiment: Antibacterial activity against Escherichia coli IFO12734; format: functional
# Escherichia coli [15] = experiment: Antibacterial activity against Escherichia coli ATCC 25922 after 18 hrs by 2 fold serial dilution method; format: functional; settings: ATCC 25922, 18 h; how it was run: as §3
# [16] = Cytotoxicity against HEK293 cells after 24 hrs by resazurin assay; format: cell-based; settings: human, HEK293 cells
# Escherichia coli [17] = experiment: Antibacterial activity against Escherichia coli ATCC 26 after 18 hrs by 2 fold serial dilution method; format: functional; settings: ATCC 26, 18 h; how it was run: as §2
# [18] = Cytotoxicity against HK2 cells assessed as LDH release by Western blot analysis; format: cell-based, HK-2; settings: human, primary human renal proximal tubule epithelial cells; read-out: CC50
# [19] = Cytotoxicity against HK2 cells assessed as GGT release by Western blot analysis; format: cell-based, HK-2; settings: human, primary human renal proximal tubule epithelial cells; read-out: CC50
# Pseudomonas aeruginosa [20] = experiment: Antibacterial activity against Pseudomonas aeruginosa after 24 hrs by macrobroth dilution method; format: functional
# Staphylococcus aureus [21] = experiment: Antibacterial activity against Staphylococcus aureus after 24 hrs by macrobroth dilution method; format: functional
# Escherichia coli [22] = experiment: Antibacterial activity against Escherichia coli after 24 hrs by macrobroth dilution method; format: functional
# Klebsiella pneumoniae [23] = experiment: Antibacterial activity against Klebsiella pneumoniae after 16 to 20 hrs by 2 fold broth microdilution method; format: functional
# Pseudomonas aeruginosa [24] = experiment: Antibacterial activity against Pseudomonas aeruginosa after 16 to 20 hrs by 2 fold broth microdilution method; format: functional
# Escherichia coli [25] = experiment: Antibacterial activity against Escherichia coli after 16 to 20 hrs by 2 fold broth microdilution method; format: functional
# Acinetobacter baumannii [26] = experiment: Antibacterial activity against Acinetobacter baumannii after 16 to 20 hrs by 2 fold broth microdilution method; format: functional
SMILES,MIC (Acinetobacter baumannii [1]) [µg/mL],MIC (Klebsiella pneumoniae [2]) [µg/mL],MIC (Acinetobacter baumannii [3]) [µg/mL],MIC (Klebsiella pneumoniae [5]) [µg/mL],MIC (Klebsiella pneumoniae [6]) [µg/mL],CC50 at 24 h [7] [µM],MIC (Pseudomonas aeruginosa [8]) [µg/mL],MIC (Klebsiella pneumoniae [9]) [µg/mL],MIC (Pseudomonas aeruginosa [10]) [µg/mL],MIC (Staphylococcus aureus [11]) [µg/mL],MIC (Klebsiella pneumoniae [12]) [µg/mL],MIC (Pseudomonas aeruginosa [13]) [µg/mL],MIC (Escherichia coli [15]) [µg/mL],also measured
CCCCCCCC(=O)N[C@@H](CCN)C(=O)N[C@H](C(=O)N[C@@H](CCN)C(=O)N[C@H]1CCNC(=O)[C@H]([C@@H](C)O)NC(=O)[C@H](CCN)NC(=O)[C@H](CCN)NC(=O)[C@H](CC(C)C)NC(=O)[C@@H](Cc2ccccc2)NC(=O)[C@H](CCN)NC1=O)[C@@H](C)O (Octanoyl-[Dab]T[Dab][Dab][Dab][dF]L[Dab][Dab]T; lactam 4-C),> 64,0.5,0.5,1,2,> 300,> 128,> 128,> 32,> 128,> 128,1,0.5,MIC (Pseudomonas aeruginosa [4]): 1 µM; MIC (Escherichia coli [14]): 0.5 µM
CC(C)C[C@@H]1NC(=O)[C@@H](Cc2ccccc2)NC(=O)[C@H](CCN)NC(=O)[C@@H](NC(=O)[C@H](CCN)NC(=O)[C@@H](NC(=O)[C@H](CCN)NC(=O)Nc2ccc(-c3ccccc3)cc2)[C@@H](C)O)CCNC(=O)[C@H]([C@@H](C)O)NC(=O)[C@H](CCN)NC(=O)[C@H](CCN)NC1=O ({X1-CO}-[Dab]T[Dab][Dab][Dab][dF]L[Dab][Dab]T; lactam 4-C),16,1,1,2,2,316,8,16,16,32,> 32,1,2,CC50 at 24 h [16]: > 300 µM; MIC (Escherichia coli [17]): 2.5 µg/mL; CC50 [18]: > 128 µg/mL; CC50 [19]: > 128 µg/mL
CCCCCCCC(=O)N[C@@H](CCN)C(=O)N[C@H](C(=O)N[C@@H](CCN)C(=O)N[C@H]1CCNC(=O)[C@H]([C@@H](C)O)NC(=O)[C@H](CCNC(=O)[C@@H](N)CCCNC(=N)N)NC(=O)[C@H](CCN)NC(=O)[C@H](CC(C)C)NC(=O)[C@@H](Cc2ccccc2)NC(=O)[C@H](CCN)NC1=O)[C@@H](C)O (Octanoyl-[Dab]T[Dab][Dab][Dab][dF]L[Dab][Dab](Arg)T; lactam 4-C),> 32,8,16,8,32,> 300,> 32,> 32,> 32,> 32,> 32,32,32,MIC (Pseudomonas aeruginosa [20]): 0.03 µg/mL; MIC (Staphylococcus aureus [21]): 2 µg/mL; MIC (Escherichia coli [22]): 0.16 µg/mL
CC(C)C[C@@H]1NC(=O)[C@@H](Cc2ccccc2)NC(=O)[C@H](CCN)NC(=O)[C@@H](NC(=O)[C@H](CCN)NC(=O)[C@@H](NC(=O)[C@H](CCN)NC(=O)Nc2ccccc2Cl)[C@@H](C)O)CCNC(=O)[C@H]([C@@H](C)O)NC(=O)[C@H](CCN)NC(=O)[C@H](CCN)NC1=O ({NH(2-ClPh)-CO}-[Dab]T[Dab][Dab][Dab][dF]L[Dab][Dab]T; lactam 4-C),> 32,4,1,2,2,> 300,> 32,> 32,> 32,> 32,> 32,0.5,1,MIC90 (Klebsiella pneumoniae [23]): 4 µg/mL; MIC90 (Pseudomonas aeruginosa [24]): 2 µg/mL; MIC90 (Escherichia coli [25]): 2 µg/mL; MIC90 (Acinetobacter baumannii [26]): 4 µg/mL

# — ChEMBL document CHEMBL3774373, “Activity and Predicted Nephrotoxicity of Synthetic Antibiotics Based on Polymyxin B” (J Med Chem, 2016)
